Results on 14 compounds are retold here after ChEMBL document CHEMBL1125133, “Benzodiazepine receptor binding activity of 9-(1-phenylethyl)purines” (J Med Chem, 1990).

For one assay, the species on record is Rattus norvegicus. The assay is described as follows: Percent change in conflict responding in Long-Evans rats. Type of assay: functional. In short, it runs like this: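 Long-Evans rats on a modified Geller–Seifter conflict schedule. Dosed by oral gavage at 25 mg/kg as a 0.5% methylcellulose suspension, with chlordiazepoxide at 20 mg/kg. Read-out is percent change in conflict responding, mean ±.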

The target in assay [1] is GABA-A receptor; anion channel. In words: Inhibitory concentration against specific binding of [3H]diazepam to Benzodiazepine receptor in rat brain. The assay is classed as tissue-based.
Assay [2] concerns the target T1, GABA-A receptor; anion channel (Rattus norvegicus) (UniProt O09028+P15431+P18506+P18508+P19969+P20236+P23574+P23576+P28471+P28473+P30191+P62813+P63079+P63138+Q91ZM7+Q9ES14). The assay is described as follows: Inhibition of [3H]-diazepam binding to rat brain GABA-A benzodiazepine receptor at 100 uM.
Assay [3] concerns the target T1, GABA-A receptor; anion channel (Rattus norvegicus). The assay is described as follows: Inhibition of [3H]diazepam binding to rat brain GABA-A Benzodiazepine receptor at 100 uM.

Consider `CSc1ncnc2c1ncn2Cc1ccccc1`, for which the Change in the assay filed under Rattus norvegicus amounted to 13%.

Turning to `C[C@@H](c1ccccc1)n1cnc2c(N(C)C)ncnc21`, the Change in the assay filed under Rattus norvegicus was 5%.

In assay [1], `CC(=O)Oc1cccc(C(C)n2cnc3c(N(C)C)ncnc32)c1` (racemic) returned a half-inhibitory concentration (IC50) of 380 nM.

As for `CC(=O)Oc1cccc(C(C)n2cnc3c(O)ncnc32)c1` (racemic), the inhibition in assay [2] was 68%.

In the case of `CC(c1cccc(O)c1)n1cnc2c(S)ncnc21` (racemic), the inhibition in assay [3] turned out to be 64%.

`CSc1ncnc2c1ncn2C(C)c1cccc(O)c1` (racemic) returned an IC50 in assay [1] of 1200 nM.

For `CC(c1cccc(N)c1)n1c(Br)nc2c(N(C)C)ncnc21` (racemic), the half-maximal inhibitory concentration (IC50) in assay [1] came to 520 nM. In addition, in the assay listed under Rattus norvegicus, the Change worked out at 5%.

In turn, `CC(c1cccc(O)c1)n1cnc2c(N(C)C)ncnc21` (racemic) gave an IC50 in assay [1] of 480 nM. Besides, the Change in the assay listed under Rattus norvegicus is given as -7%.

Consider `CC(c1cccc(O)c1)n1cnc2c(O)ncnc21` (racemic), for which the IC50 in assay [1] is 2200 nM.

`CSc1ncnc2c1ncn2C(C)c1cccc(OC(C)=O)c1` (racemic) yielded a concentration for half-maximal inhibition (IC50) in assay [1] of 1700 nM.

Take `CC(=O)Oc1cccc(Cn2cnc3c(N(C)C)ncnc32)c1`: the Change in the assay filed under Rattus norvegicus stood at 2%.

Regarding `C[C@H](c1ccccc1)n1cnc2c(N(C)C)ncnc21`, the IC50 in assay [1] came out at 100000 nM.

`CC(c1cccc(N)c1)n1cnc2c(N(C)C)ncnc21` (racemic) displayed an IC50 in assay [1] of 160 nM. In the assay listed under Rattus norvegicus, the Change is -22%.

For `CN(C)c1ncnc2c1ncn2Cc1cccc(O)c1`, the Change in the assay filed under Rattus norvegicus was found to be 2%.

By IC50 is commonly meant the concentration that inhibits the measured activity by half. Usually inhibition stands for the percentage by which the read-out fell short of the control.
